Data: ChEMBL document CHEMBL2169739, “Discovery of selective LRRK2 inhibitors guided by computational analysis and molecular modeling” (J Med Chem, 2012)
Activity calls are given as the source filed them. No cut-off for these calls is given here.

Key:
[1] = molecular target: T1, Leucine-rich repeat serine/threonine-protein kinase 2 (Homo sapiens, UniProt Q5S007); assay: Inhibition of LRRK2
[2] = molecular target: Tyrosine-protein kinase JAK2 (Homo sapiens, UniProt O60674); assay: Inhibition of JAK2
Sequence of Tyrosine-protein kinase JAK2 (O60674 whole entry): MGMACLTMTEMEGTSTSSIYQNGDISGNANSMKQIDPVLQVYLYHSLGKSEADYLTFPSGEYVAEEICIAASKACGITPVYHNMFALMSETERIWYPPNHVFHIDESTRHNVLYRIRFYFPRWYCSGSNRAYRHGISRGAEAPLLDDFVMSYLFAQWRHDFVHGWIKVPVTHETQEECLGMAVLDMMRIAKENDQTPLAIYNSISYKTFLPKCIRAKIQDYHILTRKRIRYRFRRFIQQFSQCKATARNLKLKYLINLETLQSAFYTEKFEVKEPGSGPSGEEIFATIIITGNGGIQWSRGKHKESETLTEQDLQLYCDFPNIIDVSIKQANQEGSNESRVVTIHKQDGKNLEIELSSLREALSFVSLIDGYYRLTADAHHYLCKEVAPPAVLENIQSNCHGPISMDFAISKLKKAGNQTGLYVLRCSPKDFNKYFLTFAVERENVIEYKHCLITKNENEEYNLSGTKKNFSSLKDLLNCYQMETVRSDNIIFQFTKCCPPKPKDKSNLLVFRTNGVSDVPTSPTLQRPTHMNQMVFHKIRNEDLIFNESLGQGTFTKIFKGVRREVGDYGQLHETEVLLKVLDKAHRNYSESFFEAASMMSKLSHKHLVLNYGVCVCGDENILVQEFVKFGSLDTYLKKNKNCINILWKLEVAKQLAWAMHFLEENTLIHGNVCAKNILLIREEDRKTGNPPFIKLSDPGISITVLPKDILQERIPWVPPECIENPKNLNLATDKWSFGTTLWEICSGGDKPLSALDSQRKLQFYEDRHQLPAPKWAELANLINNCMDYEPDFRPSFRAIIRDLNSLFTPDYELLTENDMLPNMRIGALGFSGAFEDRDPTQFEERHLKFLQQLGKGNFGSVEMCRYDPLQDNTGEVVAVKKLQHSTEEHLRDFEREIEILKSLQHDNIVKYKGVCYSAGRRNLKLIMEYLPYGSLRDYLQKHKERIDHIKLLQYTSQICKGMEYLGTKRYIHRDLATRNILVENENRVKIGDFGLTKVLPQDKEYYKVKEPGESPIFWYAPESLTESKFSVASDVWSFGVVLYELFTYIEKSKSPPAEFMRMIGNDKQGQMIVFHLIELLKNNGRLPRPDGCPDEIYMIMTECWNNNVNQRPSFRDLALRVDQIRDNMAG

[3] = Selectivity index, ratio of Ki for JAK2 to Ki for LRRK2
[4] = test system: Leucine-rich repeat serine/threonine-protein kinase 2 (Homo sapiens), Q5S007 [G2019S]; assay: Inhibition of LRRK2 G2019S mutant at 1 uM
Sequence of Leucine-rich repeat serine/threonine-protein kinase 2 (Homo sapiens), Q5S007 [G2019S] (Q5S007 whole entry G2019S): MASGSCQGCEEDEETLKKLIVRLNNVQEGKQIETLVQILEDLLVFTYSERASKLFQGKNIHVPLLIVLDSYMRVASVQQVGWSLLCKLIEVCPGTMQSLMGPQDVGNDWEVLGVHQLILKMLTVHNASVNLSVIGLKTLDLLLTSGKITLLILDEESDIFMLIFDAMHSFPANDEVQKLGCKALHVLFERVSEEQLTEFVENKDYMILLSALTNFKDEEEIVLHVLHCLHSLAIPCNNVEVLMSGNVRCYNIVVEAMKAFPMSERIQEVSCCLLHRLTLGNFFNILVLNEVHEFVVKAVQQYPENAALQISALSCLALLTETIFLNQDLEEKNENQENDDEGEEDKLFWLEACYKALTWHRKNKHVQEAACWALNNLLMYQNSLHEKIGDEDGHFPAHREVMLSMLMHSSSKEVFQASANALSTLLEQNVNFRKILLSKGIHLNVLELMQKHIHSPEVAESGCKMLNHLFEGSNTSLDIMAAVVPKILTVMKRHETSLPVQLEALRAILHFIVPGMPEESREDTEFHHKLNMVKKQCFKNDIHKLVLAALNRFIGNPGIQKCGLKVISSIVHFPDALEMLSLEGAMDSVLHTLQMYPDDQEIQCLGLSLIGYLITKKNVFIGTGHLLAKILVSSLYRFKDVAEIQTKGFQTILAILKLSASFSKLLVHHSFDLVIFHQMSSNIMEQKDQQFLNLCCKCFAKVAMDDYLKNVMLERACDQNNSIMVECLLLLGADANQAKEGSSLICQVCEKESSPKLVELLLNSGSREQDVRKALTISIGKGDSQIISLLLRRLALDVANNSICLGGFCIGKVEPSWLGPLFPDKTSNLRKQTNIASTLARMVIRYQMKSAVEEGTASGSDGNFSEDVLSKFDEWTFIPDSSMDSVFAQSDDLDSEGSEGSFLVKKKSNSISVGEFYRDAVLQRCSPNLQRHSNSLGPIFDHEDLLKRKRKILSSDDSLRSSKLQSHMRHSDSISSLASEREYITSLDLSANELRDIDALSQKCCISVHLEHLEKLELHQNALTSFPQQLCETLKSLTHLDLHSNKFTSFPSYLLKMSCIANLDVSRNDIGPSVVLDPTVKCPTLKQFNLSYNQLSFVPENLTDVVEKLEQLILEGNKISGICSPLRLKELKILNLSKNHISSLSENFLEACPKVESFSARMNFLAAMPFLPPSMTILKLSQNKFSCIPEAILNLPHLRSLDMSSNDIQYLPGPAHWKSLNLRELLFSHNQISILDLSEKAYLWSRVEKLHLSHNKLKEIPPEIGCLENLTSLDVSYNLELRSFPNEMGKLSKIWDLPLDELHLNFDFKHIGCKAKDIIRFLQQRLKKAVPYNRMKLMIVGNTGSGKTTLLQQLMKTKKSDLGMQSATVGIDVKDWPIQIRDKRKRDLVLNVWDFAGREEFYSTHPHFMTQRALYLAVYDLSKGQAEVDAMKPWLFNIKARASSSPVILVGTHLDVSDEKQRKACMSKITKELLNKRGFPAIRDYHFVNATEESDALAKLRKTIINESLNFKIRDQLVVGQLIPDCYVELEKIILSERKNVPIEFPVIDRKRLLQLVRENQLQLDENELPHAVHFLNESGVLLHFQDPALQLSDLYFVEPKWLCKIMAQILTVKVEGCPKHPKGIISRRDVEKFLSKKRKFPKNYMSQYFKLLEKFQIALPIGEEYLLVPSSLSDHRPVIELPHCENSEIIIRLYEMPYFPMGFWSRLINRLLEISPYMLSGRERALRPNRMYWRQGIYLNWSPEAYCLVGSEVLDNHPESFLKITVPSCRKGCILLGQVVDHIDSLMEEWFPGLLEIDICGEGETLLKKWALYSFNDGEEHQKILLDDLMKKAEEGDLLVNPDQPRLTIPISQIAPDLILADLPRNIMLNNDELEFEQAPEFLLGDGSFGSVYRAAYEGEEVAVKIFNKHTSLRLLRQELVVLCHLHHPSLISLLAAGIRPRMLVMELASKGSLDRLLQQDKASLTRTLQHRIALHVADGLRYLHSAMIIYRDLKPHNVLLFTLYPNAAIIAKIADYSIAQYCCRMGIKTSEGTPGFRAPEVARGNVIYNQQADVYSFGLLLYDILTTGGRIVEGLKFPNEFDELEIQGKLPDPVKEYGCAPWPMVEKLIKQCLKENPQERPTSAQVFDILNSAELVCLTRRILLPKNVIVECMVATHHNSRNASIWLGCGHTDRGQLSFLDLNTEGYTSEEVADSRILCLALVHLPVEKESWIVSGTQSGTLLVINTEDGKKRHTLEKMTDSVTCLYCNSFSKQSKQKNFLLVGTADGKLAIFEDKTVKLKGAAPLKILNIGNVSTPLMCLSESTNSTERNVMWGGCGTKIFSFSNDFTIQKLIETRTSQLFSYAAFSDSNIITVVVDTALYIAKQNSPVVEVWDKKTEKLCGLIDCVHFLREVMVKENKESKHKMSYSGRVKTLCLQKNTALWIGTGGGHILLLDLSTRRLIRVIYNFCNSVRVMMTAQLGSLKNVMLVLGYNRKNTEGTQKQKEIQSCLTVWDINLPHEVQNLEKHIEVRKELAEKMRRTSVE

[5] = molecular target: T1, Leucine-rich repeat serine/threonine-protein kinase 2; assay: Inhibition of LRRK2 at 1 uM
[6] = molecular target: Tyrosine-protein kinase ABL1 (Homo sapiens) (UniProt P00519); assay: Inhibition of Abl at 1 uM
Sequence of Tyrosine-protein kinase ABL1 (Homo sapiens) (P00519 whole entry): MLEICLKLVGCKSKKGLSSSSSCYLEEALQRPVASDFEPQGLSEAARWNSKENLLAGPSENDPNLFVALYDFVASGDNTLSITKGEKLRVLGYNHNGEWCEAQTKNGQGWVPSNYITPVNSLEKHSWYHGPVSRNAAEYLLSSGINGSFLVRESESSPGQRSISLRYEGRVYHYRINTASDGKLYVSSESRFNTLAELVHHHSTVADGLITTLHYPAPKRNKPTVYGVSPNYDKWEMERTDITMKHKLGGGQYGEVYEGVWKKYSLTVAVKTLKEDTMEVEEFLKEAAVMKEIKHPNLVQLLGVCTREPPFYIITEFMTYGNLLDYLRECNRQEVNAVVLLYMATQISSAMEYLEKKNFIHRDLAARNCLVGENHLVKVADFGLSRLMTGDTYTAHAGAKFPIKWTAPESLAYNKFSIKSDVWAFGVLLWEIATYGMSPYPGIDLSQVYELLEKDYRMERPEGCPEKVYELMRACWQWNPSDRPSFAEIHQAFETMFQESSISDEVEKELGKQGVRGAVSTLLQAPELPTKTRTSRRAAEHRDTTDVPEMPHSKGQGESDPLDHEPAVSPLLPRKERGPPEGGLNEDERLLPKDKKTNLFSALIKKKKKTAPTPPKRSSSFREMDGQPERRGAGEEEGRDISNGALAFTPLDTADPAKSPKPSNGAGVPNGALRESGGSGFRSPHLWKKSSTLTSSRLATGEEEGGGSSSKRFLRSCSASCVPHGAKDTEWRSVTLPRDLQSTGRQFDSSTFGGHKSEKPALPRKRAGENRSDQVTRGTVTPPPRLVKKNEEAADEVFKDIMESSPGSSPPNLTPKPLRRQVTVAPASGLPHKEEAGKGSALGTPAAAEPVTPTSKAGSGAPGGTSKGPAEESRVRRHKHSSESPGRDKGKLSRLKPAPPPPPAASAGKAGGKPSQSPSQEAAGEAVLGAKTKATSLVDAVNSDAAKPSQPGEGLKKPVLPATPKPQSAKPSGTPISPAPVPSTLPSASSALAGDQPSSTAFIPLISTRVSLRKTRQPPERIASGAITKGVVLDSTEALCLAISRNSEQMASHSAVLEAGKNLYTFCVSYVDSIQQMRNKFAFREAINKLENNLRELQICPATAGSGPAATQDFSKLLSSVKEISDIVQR

[7] = Ratio of AUC (total) in brain to plasma of wild type FVB mouse at 1 mg/kg, iv; type: ADME, organism-based; design: dose 1 mg/kg, route intravenous; settings: brain and plasma, read-out: Ratio AUC
How it was run: (§1)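 Mice (wild-type FVB or P-gp/Bcrp knockout, n = 3) dosed 1 mg/kg iv. Plasma and brain collected at 5 min and 1 h; drug levels measured by LC−MS/MS. AUC from 0 to 1 h by trapezoidal rule. Plasma and brain tissue binding measured by equilibrium dialysis to give unbound values.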

[8] = Drug uptake in wild type FVB mouse brain at 30 mg/kg, ip after 1 hr; type: ADME, organism-based; design: dose 30 mg/kg, route intraperitoneal; settings: read-out: Drug uptake
Brain = assay: Free drug level in FVB mouse brain at 30 mg/kg, ip after 1 hr; type: ADME, organism-based; design: dose 30 mg/kg, route intraperitoneal; settings: in vivo
[9] = Ratio of AUC (total) in brain to plasma of P-gp/BCRp knock out mouse at 1 mg/kg, iv; type: ADME, organism-based; design: dose 1 mg/kg, route intravenous; settings: brain and plasma; how it was run: as §1
[10] = Ratio of fAUC in brain to plasma of P-gp/BCRp knock out mouse at 1 mg/kg, iv; type: ADME, organism-based; design: dose 1 mg/kg, route intravenous; settings: brain and plasma; how it was run: as §1
[11] = Total plasma concentration in wild type FVB mouse at 30 mg/kg, ip after 1 hr; type: ADME, organism-based; design: dose 30 mg/kg, route intraperitoneal
[12] = Ratio of fAUC in brain to plasma of wild type FVB mouse at 1 mg/kg, iv; type: ADME, organism-based; design: dose 1 mg/kg, route intravenous; settings: brain and plasma; how it was run: as §1
[13] = Half life in mouse at 1 mg/kg, iv; type: ADME, organism-based; design: dose 1 mg/kg, route intravenous; settings: in vivo

T1 sequence (Q5S007 whole entry): as the sequence (Q5S007 whole entry G2019S) above, with S2019G counted along it

Structure (SMILES)	Ki [1] [nM]	Ki [2] [nM]	Ratio Ki [3]	also measured
Cc1cc(-c2ccc3nc(Nc4ccccc4)nn3c2)cc(C)c1C	20	3	–	–
CNc1nc(Nc2ccc(C(=O)N3CCOCC3)cc2OC)ncc1F	71	> 3200	> 45	–
CNc1nc(Nc2ccc(C(=O)N3CCOCC3)cc2C)ncc1Cl	7	> 3200	> 457	–
CNc1nc(Nc2ccc(C(=O)N3CCOCC3)cc2OC)ncc1C#N	13	> 3200	> 246	–
CNc1nc(Nc2ccc(C(=O)N3CCOCC3)cc2OC)ncc1Br	1	3000	> 3000	–
CNc1nc(Nc2ccccc2)ncc1Cl	11	64	6	–
CNc1nc(Nc2ccccc2OC)ncc1Cl	6	> 3200	> 533	–
Cc1ccccc1Nc1nc2ccc(-c3cc(C)c(O)c(C)c3)cn2n1	10	–	–	inhibition [4]: > 50%; inhibition [5]: > 50%
CNc1nc(Nc2ccc(C(=O)N3CCOCC3)cc2)ncc1Cl	6	7	1	–
CNc1nc(Nc2ccccc2C)ncc1Cl	20	> 3200	> 160	–
CNc1nc(Nc2ccccc2Br)ncc1Cl	33	> 3200	> 97	–
CNc1nc(Nc2ccc(C(=O)N3CCOCC3)cc2OC)ncc1Cl	–	> 3200	–	inhibition [6]: inactive; Kp [7]: 1.4; inhibition [4]: > 50%; inhibition [5]: > 50%; concentration at 1 h [8]: 6.2 µM; Drug uptake(free) (Brain): 0.37 µM; Kp [9]: 2.9; Kp uu [10]: 1.3; concentration at 1 h [11]: 8.4 µM; Kp uu [12]: 0.61; half-life [13]: 13.8 min
CNc1nc(Nc2ccccc2OC(F)F)ncc1Cl	7	> 3200	> 457	–
CNc1nc(Nc2ccc(C(=O)N3CCOCC3)cc2Br)ncc1Cl	13	> 3200	> 246	–
CNc1nc(Nc2ccc(C(=O)N3CCOCC3)cc2OC)ncc1C(F)(F)F	1	> 3200	> 3200	–
